High-throughput results: PubChem BioAssay, several laboratories
UCH37 DUB inh: inhibitors of human deubiquitinating enzyme UCH37 | inhibition, % (no concentration beside the values) | purified proteasome/UCH37, Ub-AMC cleavage fluorescence | AID 588478 | Q9Y5K5 | actives 0.33% (n = 330,000);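 active = mean inhibition over replicate wells above about 20%, limit read from the data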;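 note: 0% = compound-free wells with enzyme and 100% = wells lacking proteasome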
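System: Proteasome-associated human UCH37 deubiquitinase; Input: 0.15 nM proteasome in added enzyme buffer; Also added: Ub-AMC substrate from 1 µM stock; Incubation: 30 min compound-proteasome preincubation then 25 min substrate reaction, room temperature; Detection: fluorescence, ex 355 nm, em 460 nm; Read-out: % inhibition of Ub-AMC cleavage fluorescence; Benchmarks: no-proteasome and no-compound wells.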
B2AR ag: agonists of human beta-2 adrenergic receptor inducing internalization; P07550; Am2.2-beta2AR cells, FAP receptor internalization, flow cytometry; response, % (test concentration not listed); actives 0.43% (n = 340,000); AID 504454;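 active = response above a set limit, near 3 SD of response in nonfluorescent compounds, cut at about 42% in these data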
aDG glyco act: increases alpha dystroglycan glycosylation | Pro5-aDG cells, alpha-DG glycosylation AlphaScreen (IIH6); 0% Pro5, 100% B10-LARGE cell signal | activation, % at 10 µM | actives 0.22% (n = 360,000);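 active = activation of at least 8% versus controls, or a plate z-score of at least 8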;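 note: Pro5 are CHO cells carrying HIG-tagged alpha-DG that lacks glycosylation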
HKDC1 inhibitor: HKDC1 (human) hexokinase inhibition; Q2TB90; recombinant HKDC1, G6PDH/diaphorase resazurin coupled fluorescence; inhibition, % at 20 µM; actives 0.16% (n = 340,000);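 active = inhibition above about 35% when tested at 20 µM, limit read from the data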;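 note: plate controls were DMSO wells with enzyme for no effect and DMSO wells lacking enzyme for full effect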
Target sequence (Q2TB90 whole entry, looked up): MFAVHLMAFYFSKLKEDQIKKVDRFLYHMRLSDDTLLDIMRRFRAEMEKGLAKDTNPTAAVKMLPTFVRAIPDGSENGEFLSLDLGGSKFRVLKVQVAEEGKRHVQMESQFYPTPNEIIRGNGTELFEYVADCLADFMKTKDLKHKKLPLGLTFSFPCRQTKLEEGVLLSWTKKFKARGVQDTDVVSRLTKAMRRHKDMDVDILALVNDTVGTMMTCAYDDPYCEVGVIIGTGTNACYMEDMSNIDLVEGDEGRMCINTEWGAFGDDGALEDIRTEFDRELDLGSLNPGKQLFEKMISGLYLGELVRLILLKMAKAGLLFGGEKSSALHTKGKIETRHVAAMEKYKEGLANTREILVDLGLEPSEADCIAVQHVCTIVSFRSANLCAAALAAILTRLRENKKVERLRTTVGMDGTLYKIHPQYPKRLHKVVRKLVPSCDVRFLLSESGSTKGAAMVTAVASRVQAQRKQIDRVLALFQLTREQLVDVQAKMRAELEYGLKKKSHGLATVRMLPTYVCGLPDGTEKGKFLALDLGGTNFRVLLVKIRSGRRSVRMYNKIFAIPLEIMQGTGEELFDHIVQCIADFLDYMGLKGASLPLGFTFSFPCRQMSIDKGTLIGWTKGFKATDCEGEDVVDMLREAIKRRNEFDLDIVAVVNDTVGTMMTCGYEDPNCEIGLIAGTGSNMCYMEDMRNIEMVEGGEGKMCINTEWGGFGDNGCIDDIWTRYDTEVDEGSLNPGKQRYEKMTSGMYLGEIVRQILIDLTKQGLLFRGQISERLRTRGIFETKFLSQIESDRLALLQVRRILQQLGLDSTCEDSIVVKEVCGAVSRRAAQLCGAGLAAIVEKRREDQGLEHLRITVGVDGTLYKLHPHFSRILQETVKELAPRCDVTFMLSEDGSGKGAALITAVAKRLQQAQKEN
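System: Recombinant HKDC1 hexokinase | Amount: HKDC1 at 5 µg/mL | Reagent: Glucose with 1 mM ATP | Doses: Single 20 µM dose | Incubation: Reaction time 90 min, room temperature, protected from light | Signal: Coupled resazurin fluorescence, excitation 525 nm, emission 613 nm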
H9c2 protect: myocardial damage modulation in H9c2 cells; H9c2 cardiomyocytes, H2O2 injury protection, ATPLite, 2 h; protection from H2O2 cell death, % at 20 µM; actives 0.63% (n = 360,000); AID 588492;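 active = compounds giving at least 50% protection of heart cells from peroxide-induced death in the single-dose screen, raw or plate-pattern-corrected value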;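 note: 0% = DMSO wells with peroxide and 100% = DMSO wells without peroxide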
PfGluPho inh: PfG6PD (Plasmodium falciparum) enzyme inhibition | PfGluPho enzyme, NADPH resazurin-diaphorase fluorescence | inhibition, % at 20 µM | actives 0.78% (n = 350,000) | AID 504690;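 active = inhibition reaching at least a set limit at 20 µM in the primary screen, cut at about 59% in these data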;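 note: 0% = DMSO wells with substrate and 100% = DMSO wells lacking glucose-6-phosphate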
PfGluPho conf: confirmation of Plasmodium falciparum G6PD inhibitors | inhibition, % at 20 µM | recombinant PfGluPho, NADPH-diaphorase-resazurin fluorescence | actives 34% (n = 2,400) | shares compounds with PfGluPho inh;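 active = inhibition of at least 50% at 20 µM in any single replicate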;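 note: 0% = DMSO with substrate and 100% = DMSO lacking glucose-6-phosphate substrate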
Diaphorase 10uM: inhibits diaphorase or oxidizes, flagging false PfG6PD hits; diaphorase-coupled resazurin reduction, fluorescence, NADPH 10 uM; inhibition, % at 20 µM; shares compounds with PfGluPho inh; actives 39% (n = 820);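 active = average inhibition reaching 50% or more with the compound at 20 µM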;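 note: resorufin red fluorescence formed as diaphorase reduces resazurin using NADPH; 0% = DMSO with enzyme and 100% = DMSO without enzyme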
Diaph ctr 30uM: inhibits diaphorase or oxidizes, flagging false PfG6PD hits | AID 504863 | inhibition, % at 20 µM | shares compounds with PfGluPho inh | actives 29% (n = 820) | Diaphorase/resazurin coupled assay, resorufin fluorescence, 30 uM NADPH;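 active = inhibition averaging 50% or more, tested at 20 µM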;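 note: 0% = DMSO with enzyme and 100% = DMSO wells lacking diaphorase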
* marks the source's active call; other numbers are inactive results; · = not tested or not shown. Most compounds without a hit are left out; they make up all but 2.1% or so of the library.

SMILES | UCH37 DUB inh | B2AR ag | aDG glyco act | HKDC1 inhibitor | H9c2 protect | PfGluPho inh | PfGluPho conf | others
ClC(Cl)(c1nnnn1-c1ccccc1)c1nnnn1-c1ccccc1 | 0 | 7 | -1 | 8 | -12 | 88* | 78* | Diaphorase 10uM=-8;Diaph ctr 30uM=-6
O=C(/C=C/c1ccccc1)NC(NC(=S)Nc1ccc(Cl)cc1Cl)C(Cl)(Cl)Cl (stereo not drawn) | · | 1 | 5 | -6 | -26 | 62* | 21
Cc1cc(=O)[nH]c(NN=Cc2cc(C)n(-c3ccccc3)c2C)n1 | 3 | · | · | · | · | · | ·
CCOC(=O)COn1c(-c2cccc(Cl)c2)nc2ccc([N+](=O)[O-])cc21 | 5 | -5 | 1 | -1 | -29 | 110* | -16
C/C(C=NNc1nc2ccccc2[nH]1)=C\c1ccccc1 | -10 | · | · | · | · | · | ·
O=C(/C=C/C(Cl)(Cl)Cl)Nc1ccc(Cl)cc1 | · | -6 | 1 | 2 | -14 | 96* | 18
CC(CC(=O)Nc1ccc(N(C)C)cc1)=NNC(=O)c1ccc([N+](=O)[O-])cc1Cl | 3 | · | · | · | · | · | ·
COc1ccccc1/C=N/NC(=O)c1c(-c2ccccc2)noc1C | · | -8 | 0 | 7 | -7 | 87* | 66* | Diaphorase 10uM=84*;Diaph ctr 30uM=64*
CCCCNC(=O)CCCCC(=O)N/N=C/c1cccc(Cl)c1 | · | 0 | 0 | -8 | -4 | 65* | 11
CCOC(=O)COc1cccc2c(=O)n(CC(=O)NCc3ccccc3)ccc12 | -3 | 19 | 0 | -2 | 5 | 1 | ·
COc1ccc(C(=O)Nc2ccc3c(c2)C(=O)c2ccccc2C3=O)cc1OC | 3 | 6 | 1 | 9 | 1 | 0 | ·
O=C(COc1ccc(Br)cc1)NN=C1SCC(=O)N1Cc1ccco1 | 0 | · | · | · | · | · | ·
COc1cc2nc(N(CCCN(C)C)C(=O)c3ccc(S(=O)(=O)N4CCc5ccccc5C4)cc3)sc2cc1OC | 5 | 17 | 1 | 7 | -14 | 8 | ·
Cc1cccc(OCC(=O)NCC(=O)NN=Cc2ccc(O)cc2O)c1 | 2 | · | · | · | · | · | ·
COc1cc(OC)c(C2CC(=O)N3CN(c4ccccc4)CSC3=C2C#N)cc1OC (stereo not drawn) | 5 | 2 | 0 | 5 | -5 | 81* | 58* | Diaphorase 10uM=-5;Diaph ctr 30uM=-3
CCN(CC)CCOC(=O)C1(c2ccccc2)CCCC1 | 2 | -3 | 0 | -10 | 1 | -9 | ·
Nc1ccccc1SCC(=O)Nc1cccc2ccccc12 | · | -3 | 0 | 16 | -5 | 67* | 10
CCn1c(=O)n(CC)c2cc(N3CCCC3)c(NC(=O)c3ccc(F)cc3)cc21 | · | -9 | 0 | 3 | -3 | 78* | 41
COc1ccc(-n2c(C)cc(C(=O)NC3CCCCC3)c2C)cc1 | 4 | 2 | 0 | -5 | -4 | 71* | 38
C(=Cc1c[nH]c2ccccc12)c1nccc2ccccc12 | -11 | -151 | 2 | 10 | -19 | 65* | 4
COc1ccc(-c2nn(-c3ccccc3)cc2C(=O)NN=Cc2ccc([N+](=O)[O-])o2)cc1 | 7 | · | · | · | · | · | ·
COc1cc(C=Nn2nnnc2N)ccc1OCC(N)=O | -3 | · | · | · | · | · | ·
Cc1cc(C(=O)NN=Cc2cc(Br)ccc2OC(=O)c2ccccc2)n[nH]1 | 6 | · | · | · | · | · | ·
COc1cc([N+](=O)[O-])c2ncsc2c1 | 5 | 2 | 0 | 12 | 1 | -2 | ·
CCN(CC)c1ccc(/C=C2\CCC(/C=C(/C#N)C(=O)Nc3ccccc3F)=C2N2CCOCC2)cc1 | 9 | -5 | 0 | 18 | -5 | 70* | -14
CCOC(=O)c1c(-c2ccc(OC)cc2)csc1NC(=O)CCN1C(=O)c2ccccc2C1=O | 1 | -1 | 0 | 3 | -1 | 62* | 10
